In ChEMBL document CHEMBL2331304, “N1,N3-disubstituted uracils as nonnucleoside inhibitors of HIV-1 reverse transcriptase” (Bioorg Med Chem, 2013):
Activity calls are given as the source filed them. The calls are words filed in the database; no cut-off is given here.

Experiments:
Feline coronavirus = experiment: Antiviral activity against Feline coronavirus; assay type: functional, organism-based
MT4 = experiment: Cytotoxicity against human MT4 cells after 4 days by MTT assay; assay type: cell-based; details: mt4, 96 h
Vaccinia virus = experiment: Antiviral activity against Vaccinia virus; assay type: functional, organism-based; details: Orthopoxvirus vaccinia
Human alphaherpesvirus 3 = experiment: Antiviral activity against Varicella zoster virus; assay type: functional, organism-based
Procedure, shortened: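 VZV strain Oka and the TK− strain 07-1 were inoculated at 20 PFU onto confluent cell monolayers in the presence of varying compound concentrations. Plaque formation was recorded once complete in untreated infected controls.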

[1] = biological target: Human immunodeficiency virus type 1 reverse transcriptase (Human immunodeficiency virus 1, UniProt Q72547); experiment: Non-competitive inhibition of wild type HIV1 reverse transcriptase p66/p51 after 30 mins by liquid scintillation counting
Coxsackievirus B4 = experiment: Antiviral activity against Coxsackievirus B4; assay type: functional, organism-based
Human respirovirus 3 = experiment: Antiviral activity against Parainfluenza virus 3; assay type: functional, organism-based
Human alphaherpesvirus 2 = experiment: Antiviral activity against Human herpesvirus 2; assay type: functional, organism-based
Procedure, shortened: (§1)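 Confluent HEL, Vero, HeLa or MDCK monolayers (cell type per virus not specified) were inoculated with 100 CCID50 of virus, with a range of compound concentrations. Strains were HSV-1 KOS and TK− ACV-resistant KOS, HSV-2 Lyons and G, and HCMV AD-169 and Davis. Cytopathicity or plaques were scored once complete in untreated infected controls.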

Influenza B virus = experiment: Antiviral activity against influenza B virus; assay type: functional, organism-based
Influenza A virus [2] = experiment: Antiviral activity against Influenza A virus H3N2; assay type: functional, organism-based
[3] = test system: Mammalian orthoreovirus 1; experiment: Antiviral activity against Reovirus 1; assay type: functional, organism-based
Sindbis virus = experiment: Antiviral activity against Sindbis virus; assay type: functional, organism-based
Punta Toro virus = experiment: Antiviral activity against Punta Toro virus; assay type: functional, organism-based
[4] = test system: Human immunodeficiency virus 1; experiment: Antiviral activity against HIV1 3B infected in human MT4 cells assessed as inhibition of virus-induced cytopathic effect after 4 days by MTT assay; assay type: functional, organism-based; details: Human immunodeficiency virus 1, 3B, MT4, 96 h
Procedure, shortened: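 HIV-1 in MT-4 cells at 1 × 10^5 cells/ml, infected at MOI 0.02 (virus stock titrated as CCID50), then plated immediately onto varying compound concentrations. After 4 days at 37 °C, viable cells counted by MTT.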

Human alphaherpesvirus 1 = experiment: Antiviral activity against Human herpesvirus 1; assay type: functional, organism-based; procedure, shortened: as §1
[5] = test system: Respiratory syncytial virus; experiment: Antiviral activity against Respiratory syncytial virus; assay type: functional, organism-based
Influenza A virus [6] = experiment: Antiviral activity against Influenza A virus H1N1; assay type: functional, organism-based
[7] = test system: Vesicular stomatitis virus; experiment: Antiviral activity against Vesicular stomatitis virus; assay type: functional, organism-based
[8] = Selectivity index, ratio of CC50 for human MT4 cells to EC50 for HIV1 3B infected in human MT4 cells; assay type: toxicity, cell-based; details: MT4 cells (uninfected for CC50; HIV-1 3B infected for EC50)

Compound: Cc1cc(C)cc(OCCn2ccc(=O)n(Cc3ccccc3)c2=O)c1
- Activity (Feline coronavirus): inactive
- CC50 (MT4): 46 µM
- Activity (Vaccinia virus): inactive
- Activity (Human alphaherpesvirus 3): inactive
- Ki [1]: > 100 µM
- Activity (Coxsackievirus B4): inactive
- Activity (Human respirovirus 3): inactive
- Activity (Human alphaherpesvirus 2): inactive
- Activity (Influenza B virus): inactive
- Activity (Influenza A virus [2]): inactive
- Activity [3]: inactive
- Activity (Sindbis virus): inactive
- Activity (Punta Toro virus): inactive
- EC50 [4]: > 46 µM
- Activity (Human alphaherpesvirus 1): inactive
- Activity [5]: inactive
- Activity (Influenza A virus [6]): inactive
- Activity [7]: inactive

Compound: Cc1ccccc1OCCn1ccc(=O)n(Cc2ccccc2)c1=O
- Activity (Feline coronavirus): inactive
- CC50 (MT4): 117 µM
- Activity (Vaccinia virus): inactive
- Activity (Human alphaherpesvirus 3): inactive
- Ki [1]: > 100 µM
- Activity (Coxsackievirus B4): inactive
- Activity (Human respirovirus 3): inactive
- Activity (Human alphaherpesvirus 2): inactive
- Activity (Influenza B virus): inactive
- Activity (Influenza A virus [2]): inactive
- Activity [3]: inactive
- Activity (Sindbis virus): inactive
- Activity (Punta Toro virus): inactive
- EC50 [4]: > 117 µM
- Activity (Human alphaherpesvirus 1): inactive
- Activity [5]: inactive
- Activity (Influenza A virus [6]): inactive
- Activity [7]: inactive

Compound: Cc1ccc(OCCn2cc(C)c(=O)n(Cc3ccccc3)c2=O)cc1
- Activity (Feline coronavirus): inactive
- CC50 (MT4): > 356 µM
- Activity (Vaccinia virus): inactive
- Activity (Human alphaherpesvirus 3): inactive
- Ki [1]: 1 µM
- Activity (Coxsackievirus B4): inactive
- Activity (Human respirovirus 3): inactive
- Activity (Human alphaherpesvirus 2): inactive
- Activity (Influenza B virus): inactive
- Activity (Influenza A virus [2]): inactive
- Activity [3]: inactive
- Activity (Sindbis virus): inactive
- Activity (Punta Toro virus): inactive
- EC50 [4]: > 356 µM
- Activity (Human alphaherpesvirus 1): inactive
- Activity [5]: inactive
- Activity (Influenza A virus [6]): inactive
- Activity [7]: inactive

Compound: Cc1cccc(OCCn2ccc(=O)n(Cc3ccccc3)c2=O)c1
- Activity (Feline coronavirus): inactive
- CC50 (MT4): 207 µM
- Activity (Vaccinia virus): inactive
- Activity (Human alphaherpesvirus 3): inactive
- Ki [1]: > 100 µM
- Activity (Coxsackievirus B4): inactive
- selectivity ratio [8]: 6.7
- Activity (Human respirovirus 3): inactive
- Activity (Human alphaherpesvirus 2): inactive
- Activity (Influenza B virus): inactive
- Activity (Influenza A virus [2]): inactive
- Activity [3]: inactive
- Activity (Sindbis virus): inactive
- Activity (Punta Toro virus): inactive
- EC50 [4]: 31 µM
- Activity (Human alphaherpesvirus 1): inactive
- Activity [5]: inactive
- Activity (Influenza A virus [6]): inactive
- Activity [7]: inactive

Compound: Cc1ccc(Cn2c(=O)ccn(CCOc3ccc(C)cc3)c2=O)cc1
- Activity (Feline coronavirus): inactive
- CC50 (MT4): 250 µM
- Activity (Vaccinia virus): inactive
- Activity (Human alphaherpesvirus 3): inactive
- Ki [1]: 47 µM
- Activity (Coxsackievirus B4): inactive
- Activity (Human respirovirus 3): inactive
- Activity (Human alphaherpesvirus 2): inactive
- Activity (Influenza B virus): inactive
- Activity (Influenza A virus [2]): inactive
- Activity [3]: inactive
- Activity (Sindbis virus): inactive
- Activity (Punta Toro virus): inactive
- EC50 [4]: > 250 µM
- Activity (Human alphaherpesvirus 1): inactive
- Activity [5]: inactive
- Activity (Influenza A virus [6]): inactive
- Activity [7]: inactive

Compound: CC(C)(C)c1ccc(OCCn2ccc(=O)n(Cc3ccccc3)c2=O)cc1
- Activity (Feline coronavirus): inactive
- CC50 (MT4): 63 µM
- Activity (Vaccinia virus): inactive
- Activity (Human alphaherpesvirus 3): inactive
- Ki [1]: 15 µM
- Activity (Coxsackievirus B4): inactive
- Activity (Human respirovirus 3): inactive
- Activity (Human alphaherpesvirus 2): inactive
- Activity (Influenza B virus): inactive
- Activity (Influenza A virus [2]): inactive
- Activity [3]: inactive
- Activity (Sindbis virus): inactive
- Activity (Punta Toro virus): inactive
- EC50 [4]: > 63 µM
- Activity (Human alphaherpesvirus 1): inactive
- Activity [5]: inactive
- Activity (Influenza A virus [6]): inactive
- Activity [7]: inactive

Compound: Cc1ccc(OCCn2ccc(=O)n(CCc3ccccc3)c2=O)cc1
- Activity (Feline coronavirus): inactive
- CC50 (MT4): 129 µM
- Activity (Vaccinia virus): inactive
- Activity (Human alphaherpesvirus 3): inactive
- Ki [1]: 6.5 µM
- Activity (Coxsackievirus B4): inactive
- Activity (Human respirovirus 3): inactive
- Activity (Human alphaherpesvirus 2): inactive
- Activity (Influenza B virus): inactive
- Activity (Influenza A virus [2]): inactive
- Activity [3]: inactive
- Activity (Sindbis virus): inactive
- Activity (Punta Toro virus): inactive
- EC50 [4]: > 129 µM
- Activity (Human alphaherpesvirus 1): inactive
- Activity [5]: inactive
- Activity (Influenza A virus [6]): inactive
- Activity [7]: inactive

Compound: Cc1ccc(OCCn2ccc(=O)n(Cc3c(C)cc(C)cc3C)c2=O)cc1
- Activity (Feline coronavirus): inactive
- CC50 (MT4): 133 µM
- Activity (Vaccinia virus): inactive
- Activity (Human alphaherpesvirus 3): inactive
- Ki [1]: > 100 µM
- Activity (Coxsackievirus B4): inactive
- Activity (Human respirovirus 3): inactive
- Activity (Human alphaherpesvirus 2): inactive
- Activity (Influenza B virus): inactive
- Activity (Influenza A virus [2]): inactive
- Activity [3]: inactive
- Activity (Sindbis virus): inactive
- Activity (Punta Toro virus): inactive
- EC50 [4]: > 133 µM
- Activity (Human alphaherpesvirus 1): inactive
- Activity [5]: inactive
- Activity (Influenza A virus [6]): inactive
- Activity [7]: inactive

Compound: Cc1ccc(OCCn2ccc(=O)n(Cc3ccccc3C)c2=O)cc1
- Activity (Feline coronavirus): inactive
- CC50 (MT4): 46 µM
- Activity (Vaccinia virus): inactive
- Activity (Human alphaherpesvirus 3): inactive
- Ki [1]: > 100 µM
- Activity (Coxsackievirus B4): inactive
- Activity (Human respirovirus 3): inactive
- Activity (Human alphaherpesvirus 2): inactive
- Activity (Influenza B virus): inactive
- Activity (Influenza A virus [2]): inactive
- Activity [3]: inactive
- Activity (Sindbis virus): inactive
- Activity (Punta Toro virus): inactive
- EC50 [4]: > 46 µM
- Activity (Human alphaherpesvirus 1): inactive
- Activity [5]: inactive
- Activity (Influenza A virus [6]): inactive
- Activity [7]: inactive

Compound: Cc1ccc(OCCn2c(=O)n(Cc3ccccc3)c(=O)c3ccccc32)cc1
- Activity (Feline coronavirus): inactive
- CC50 (MT4): 25 µM
- Activity (Vaccinia virus): inactive
- Activity (Human alphaherpesvirus 3): inactive
- Ki [1]: 1 µM
- Activity (Coxsackievirus B4): inactive
- Activity (Human respirovirus 3): inactive
- Activity (Human alphaherpesvirus 2): inactive
- Activity (Influenza B virus): inactive
- Activity (Influenza A virus [2]): inactive
- Activity [3]: inactive
- Activity (Sindbis virus): inactive
- Activity (Punta Toro virus): inactive
- EC50 [4]: > 25 µM
- Activity (Human alphaherpesvirus 1): inactive
- Activity [5]: inactive
- Activity (Influenza A virus [6]): inactive
- Activity [7]: inactive

Compound: Cc1ccc(OCCn2ccc(=O)n(Cc3ccccc3)c2=O)cc1C
- Activity (Feline coronavirus): inactive
- CC50 (MT4): 60 µM
- Activity (Vaccinia virus): inactive
- Activity (Human alphaherpesvirus 3): inactive
- Ki [1]: > 100 µM
- Activity (Coxsackievirus B4): inactive
- Activity (Human respirovirus 3): inactive
- Activity (Human alphaherpesvirus 2): inactive
- Activity (Influenza B virus): inactive
- Activity (Influenza A virus [2]): inactive
- Activity [3]: inactive
- Activity (Sindbis virus): inactive
- Activity (Punta Toro virus): inactive
- EC50 [4]: > 60 µM
- Activity (Human alphaherpesvirus 1): inactive
- Activity [5]: inactive
- Activity (Influenza A virus [6]): inactive
- Activity [7]: inactive

Compound: O=c1ccn(CCOc2ccc(Cl)cc2)c(=O)n1Cc1ccccc1
- Activity (Feline coronavirus): inactive
- CC50 (MT4): 36 µM
- Activity (Vaccinia virus): inactive
- Activity (Human alphaherpesvirus 3): inactive
- Ki [1]: 22 µM
- Activity (Coxsackievirus B4): inactive
- Activity (Human respirovirus 3): inactive
- Activity (Human alphaherpesvirus 2): inactive
- Activity (Influenza B virus): inactive
- Activity (Influenza A virus [2]): inactive
- Activity [3]: inactive
- Activity (Sindbis virus): inactive
- Activity (Punta Toro virus): inactive
- EC50 [4]: > 36 µM
- Activity (Human alphaherpesvirus 1): inactive
- Activity [5]: inactive
- Activity (Influenza A virus [6]): inactive
- Activity [7]: inactive

Compound: Cc1ccnc2c1NC(=O)c1cccnc1N2C1CC1 [NEVIRAPINE]
- CC50 (MT4): > 4 µM
- EC50 [4]: 0.048 µM

Compound: O=c1ccn(CCOc2ccc3ccccc3c2)c(=O)n1Cc1ccccc1
- Activity (Feline coronavirus): inactive
- CC50 (MT4): 37 µM
- Activity (Vaccinia virus): inactive
- Activity (Human alphaherpesvirus 3): inactive
- Ki [1]: 1 µM
- Activity (Coxsackievirus B4): inactive
- Activity (Human respirovirus 3): inactive
- Activity (Human alphaherpesvirus 2): inactive
- Activity (Influenza B virus): inactive
- Activity (Influenza A virus [2]): inactive
- Activity [3]: inactive
- Activity (Sindbis virus): inactive
- Activity (Punta Toro virus): inactive
- EC50 [4]: > 37 µM
- Activity (Human alphaherpesvirus 1): inactive
- Activity [5]: inactive
- Activity (Influenza A virus [6]): inactive
- Activity [7]: inactive
